# Key:
# [1] = tested on: polymorphonuclear leukocytes (PMNs); test: 125I-BSA uptake and release of TCA-precipitable BSA by PMNs; type: cell-based, rabbit; settings: for k2, rate constant of further processing / k3, rate constant of release of intact material / k3/k2 + k3 / Rate constant for depletion of Ap: Table I
# Method in brief: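 Rabbit PMNs in HBSS with 2.4 mg/ml HEPES, 3.3×10^6 cells/ml, settled 15 min at 23°C as a monolayer. Incubated 30 min at 37°C with ¹²⁵I-BSA (6.5 μCi/ml), 1% unlabeled BSA and 2×10^-8 M unlabeled FNLLP to stimulate pinocytosis. Washed 10 min at 4°C, then held in fresh HBSS at 37°C or 4°C for varied times. Medium assayed for TCA-precipitable counts. k3 (release) and k2 (digestion/storage) taken from a kinetic pinosome model.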
# [2] = tested on: polymorphonuclear leukocytes (PMNs); settings: chemotactic peptide taken up by PMNs; cited from earlier work
# [3] = tested on: polymorphonuclear leukocytes (PMNs); test: 3H-FNLLP peptide uptake and release by PMN monolayers; type: cell-based, rabbit
# [4] = Table I line 2, 2 x 10-0 M/L as printed
# [5] = Table I line 4, 2 X 10^-5 M/L as printed (second time)
substance,measurement,setting,value
"BSA: bovine serum albumin (fatty-acid-free), iodinated by the chloramine-T method, pinocytic marker","k2, rate constant of further processing",[1]; BSA 1.5 X 101 cpm/L as printed,0.080 min⁻¹
same,"k3, rate constant of release of intact material",[1]; BSA 1.5 X 101 cpm/L as printed,"0,103 min-1"
same,k3/k2 + k3,[1]; BSA 1.5 X 101 cpm/L as printed,0.56
same,"k2, rate constant of further processing",[1]; BSA 3.7 X 109 cpm/L,"0,076 min-1"
same,"k3, rate constant of release of intact material",[1]; BSA 3.7 X 109 cpm/L,0.108 min⁻¹
same,k3/k2 + k3,[1]; BSA 3.7 X 109 cpm/L,0.59
same,Rate constant for depletion of Ap,[1]; BSA concentration 1.5 X 101 cpm/L as printed,0.182 min⁻¹
same,Rate constant for depletion of Ap,[1]; BSA concentration 3.7 X 109 cpm/L,0.182 min⁻¹
same,rate constant of release of TCA-precipitable BSA,"[1]; as Fig. 4, release at 37C",0.182 min⁻¹
same,half-life of release of intact material,[1]; uptake primarily via bulk-fluid-phase,~4 min
N-formyinorleucylleucylphenylalanme [FNLLP],t1/2 of release as digested peptide,[2],23 min
same,rate constant of filling the reversible pinocytic pool,"[3]; 2 x 10^-8 M 3H-FNLLP, 37C (Fig. 10)",0.165 min⁻¹
same,"k2, rate constant of further processing (digestion or storage)","[3]; Table I line 1, 2 X 10^-5 M/L",0.097 min⁻¹
same,"k3, rate constant of release of intact peptide","[3]; Table I line 1, 2 X 10^-5 M/L",0.101 min⁻¹
same,k3/k2 + k3,"[3]; Table I line 1, 2 X 10^-5 M/L",0.51
same,"k3, rate constant of release of intact peptide",[3]; [4],0.095 min⁻¹
same,k3/k2 + k3,[3]; [4],0.50
same,"k2, rate constant of further processing (digestion or storage)","[3]; Table I line 3, 2 X 10^-7 M/L",0.117 min⁻¹
same,"k3, rate constant of release of intact peptide","[3]; Table I line 3, 2 X 10^-7 M/L",0.081 min⁻¹
same,k3/k2 + k3,"[3]; Table I line 3, 2 X 10^-7 M/L",0.41
same,"k2, rate constant of further processing (digestion or storage)",[3]; [5],0.131 min⁻¹
same,"k3, rate constant of release of intact peptide",[3]; [5],0.067 min⁻¹
same,k3/k2 + k3,[3]; [5],0.34
same,"k2, rate constant of further processing (digestion or storage)","[3]; Table I line 5, 2 X 10^-9 M/L","0,128 min-1"
same,"k3, rate constant of release of intact peptide","[3]; Table I line 5, 2 X 10^-9 M/L","0,070 min-1"
same,k3/k2 + k3,"[3]; Table I line 5, 2 X 10^-9 M/L",0.35
same,"probability that pinocytosed material will be released intact, ratio k3/(k2 + k3)",[3]; estimate from Table I,approximately 0.5
same,t1/2 of release of accumulated peptide as intact peptide,"[3]; inhibitor cocktail (5 mM 2-deoxy-D-glucose, 1 mM sodium fluoride, 0.3 M sucrose, glucose-free HBSS), 37C, 2 x 10^-8 M 3H-FNLLP",4 min
same,time at which the amount of peptide accumulated reaches a plateau,"[3]; inhibitor cocktail, 2 x 10^-8 M 3H-FNLLP, 37C (Fig. 5)",~ 15 min
same,rate constant of release of intact peptide,"[3]; inhibitor cocktail, 37C, 2 x 10^-8 M 3H-FNLLP",0.173 min⁻¹

# Reference: publication PMC2112435 (The Journal of Cell Biology, 1983)
